Measured values reported in ChEMBL document CHEMBL1133746 (J Med Chem, 2000).
*1 amine or outer side, *2 acyl side, *3 side chain or, on linkers, in order; H or OH if unused. Where a SMILES comes first, the peptide text is derived from it. [ ]: non-standard residue; d: D form. The star is where a group is joined. X2 = O=C(O)CN1C(=O)[C@H](N*)CSc2ccccc21; X1 = O=C([C@@H]1CC(O)CN1[*:1])[*:2]; Igl = N[C@H](C(=O)O)C1Cc2ccccc2C1; Hyp = O=C(O)[C@@H]1C[C@@H](O)CN1; 2Thi = N[C@@H](Cc1cccs1)C(=O)O

Columns and labels:
B2 bradykinin receptor = target: T1, B2 bradykinin receptor (Homo sapiens, UniProt P30411); assay: Ability to bind to human cloned B2 receptor in competition binding experiments with [3H]- bradykinin
T1 sequence (P30411 whole entry): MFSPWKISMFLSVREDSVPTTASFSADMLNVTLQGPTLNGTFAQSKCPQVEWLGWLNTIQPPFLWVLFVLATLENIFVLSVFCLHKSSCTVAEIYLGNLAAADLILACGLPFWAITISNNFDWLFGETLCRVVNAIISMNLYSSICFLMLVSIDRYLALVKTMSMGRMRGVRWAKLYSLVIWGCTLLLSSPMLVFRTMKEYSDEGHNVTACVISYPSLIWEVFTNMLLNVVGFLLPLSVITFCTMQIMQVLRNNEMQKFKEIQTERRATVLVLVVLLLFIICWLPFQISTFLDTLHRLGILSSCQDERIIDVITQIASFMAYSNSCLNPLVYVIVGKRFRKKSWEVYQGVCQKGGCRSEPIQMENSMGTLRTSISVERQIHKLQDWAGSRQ
Method in brief: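 Membranes were prepared from stably transfected CHO cells expressing the human B2 receptor. Cells were scraped into 20 mM TES pH 6.8 with 1 mM 1,10-phenanthroline, 140 µg/mL bacitracin and 0.1% BSA, and membranes were spun at 40000g for 15 min. Bound label was filtered on PEI-soaked GF/B filters, washed with ice-cold buffer and counted.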

B1 bradykinin receptor = target: T2, B1 bradykinin receptor (Homo sapiens, UniProt P46663); assay: Ability to bind to human cloned B1 receptor in competition binding experiments with [3H][des-Arg10,Leu9]-Kallidin.
T2 sequence (P46663 whole entry): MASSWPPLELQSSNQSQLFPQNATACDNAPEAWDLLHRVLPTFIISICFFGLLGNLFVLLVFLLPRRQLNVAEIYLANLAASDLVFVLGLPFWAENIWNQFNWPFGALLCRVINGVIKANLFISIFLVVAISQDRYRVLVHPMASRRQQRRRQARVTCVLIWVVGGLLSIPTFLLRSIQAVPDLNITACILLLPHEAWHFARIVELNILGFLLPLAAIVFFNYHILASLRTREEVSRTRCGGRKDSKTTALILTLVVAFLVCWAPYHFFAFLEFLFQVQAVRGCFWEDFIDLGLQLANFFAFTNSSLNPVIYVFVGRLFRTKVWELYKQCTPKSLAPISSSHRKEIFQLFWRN
Method in brief: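 Membranes from stably transfected human embryonic kidney 293 cells expressing the human B1 receptor were used. Cells were scraped into 25 mM TES pH 7.4 with 1 mM 1,10-phenanthroline, 140 µg/mL bacitracin and 0.1% BSA, and membranes were spun at 40000g for 15 min. Incubation was with 1 nM [3H][des-Arg10,Leu9]-kallidin for 60 min. Nonspecific binding was taken with 10 µM [des-Arg10,Leu9]-kallidin. Bound label was collected by filtration on PEI-soaked GF/B filters and counted by scintillation.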

Homo sapiens [1] = organism: Homo sapiens; assay: Inhibition of contraction of human umbilical vein (HUV) induced by different concentrations of bradykinin was determined; format: functional; settings: for Kb: read-out: pA2 (converted)
Method in brief: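 Human umbilical vein rings (3–4 mm) were mounted in Krebs organ baths at 37 °C with 95% O2/5% CO2. Captopril (10 µM), DL-thiorphan (1 µM), mepyramine (1 µM), atropine (1 µM), indomethacin (3 µM), NG-nitro-L-arginine (30 µM) and nifedipine (0.1 µM) were added. […] Means are of at least 3 experiments.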

Homo sapiens [2] = organism: Homo sapiens; assay: Ability to inhibit contraction of human umbilical vein (HUV) induced by [des-Arg10]-Kallidin was determined.; format: functional; settings: read-out: pA2 (converted)
Method in brief: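 Human umbilical vein rings (3–4 mm) were kept overnight at 37 °C in Krebs with penicillin/streptomycin under 95% O2/5% CO2 to induce B1. They were then set in organ baths at 37 °C with captopril, thiorphan, mepyramine, atropine, indomethacin, NG-nitro-L-arginine and nifedipine added. [des-Arg10]-kallidin concentration-response curves were run 30 min later, with antagonist or vehicle added 15 min before. Means are of at least 3 experiments.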

| Compound | Ki (B2 bradykinin receptor) | Ki (B1 bradykinin receptor) | pD2 (Homo sapiens [1]) | Kb (Homo sapiens [1]) | Kb (Homo sapiens [2]) | pKp (Homo sapiens [1]) |
| --- | --- | --- | --- | --- | --- | --- |
| H-RPPGFSPFR-OH [BRADYKININ] |  |  | 7.9 |  |  |  |
| NC(N)=NCCC[C@@H](N)C(=O)N[C@@H](CCCN=C(N)N)C(=O)N1CCC[C@H]1C(=O)N1C[C@H](O)C[C@H]1C(=O)NCC(=O)N[C@@H](Cc1cccs1)C(=O)N[C@@H](CO)C(=O)N1Cc2ccccc2C[C@@H]1C(=O)N1[C@H](C(=O)O)C[C@@H]2CCCC[C@@H]21 |  | 24 nM |  | > 10000 nM | 31.6 nM |  |
| NC(N)=NCCC[C@@H](N)C(=O)N[C@@H](CCCN=C(N)N)C(=O)N1CCC[C@H]1C(=O)N1C[C@H](O)C[C@H]1C(=O)NCC(=O)N[C@@H](Cc1cccs1)C(=O)N[C@@H](CO)C(=O)N1Cc2ccccc2C[C@@H]1C(=O)N1[C@H](C(=O)N[C@@H](CCCN=C(N)N)C(=O)O)C[C@@H]2CCCC[C@@H]21 |  | > 1000 nM |  |  | > 10000 nM |  |
| CC(C)C[C@H](NC(=O)[C@@H]1CCCN1C(=O)[C@H](CO)NC(=O)[C@H](Cc1ccccc1)NC(=O)CNC(=O)[C@@H]1CCCN1C(=O)[C@@H]1CCCN1C(=O)[C@@H](N)CCCN=C(N)N)C(=O)O | > 1000 nM |  |  | > 10000 nM | 398 nM |  |
| NCCCC[C@H](N)C(=O)N[C@@H](CCCN=C(N)N)C(=O)N1CCC[C@H]1C(=O)N1CC(O)C[C@H]1C(=O)NCC(=O)N[C@@H](Cc1cccs1)C(=O)N[C@@H](CO)C(=O)N[C@@H]1CSc2ccccc2N(CC(=O)O)C1=O (some centres undefined) (H-KRP[X1]G[2Thi]S-X2) [listing 2 of 2 here] |  |  |  |  |  | 4.8 |
| CC(C)C[C@H](NC(=O)[C@@H]1CCCN1C(=O)[C@H](CO)NC(=O)[C@H](Cc1ccccc1)NC(=O)CNC(=O)[C@@H]1CCCN1C(=O)[C@@H]1CCCN1C(=O)[C@H](CCCN=C(N)N)NC(=O)[C@@H](N)CCCCN)C(=O)O | > 1000 nM |  |  | > 10000 nM | 12.6 nM |  |

Further lines, with some results ahead:

| Ki (B2 bradykinin receptor) | Ki (B1 bradykinin receptor) | Compound | pD2 (Homo sapiens [1]) | Kb (Homo sapiens [1]) | Kb (Homo sapiens [2]) | pKp (Homo sapiens [1]) |
| --- | --- | --- | --- | --- | --- | --- |
| 4.4 nM | 83 nM | N=C(N)NCCC[C@@H](N)C(=O)N[C@@H](CCCNC(=N)N)C(=O)N1CCC[C@H]1C(=O)N1CC(O)C[C@H]1C(=O)NCC(=O)N[C@@H](Cc1cccs1)C(=O)N[C@@H](CO)C(=O)N[C@@H]1CSc2ccccc2N(CC(=O)O)C1=O (some centres undefined) |  |  |  |  |
| 325 nM | 5.6 nM | NC(N)=NCCC[C@@H](N)C(=O)N[C@@H](CCCN=C(N)N)C(=O)N1CCC[C@H]1C(=O)N1CC(O)C[C@H]1C(=O)NCC(=O)N[C@H](C(=O)N[C@@H](CO)C(=O)N[C@@H]1CSc2ccccc2N(CC(=O)O)C1=O)C1Cc2ccccc2C1 (some centres undefined) |  | > 10000 nM |  |  |
| 9.2 nM | 0.023 nM | NCCCC[C@H](N)C(=O)N[C@@H](CCCN=C(N)N)C(=O)N1CCC[C@H]1C(=O)N1C[C@H](O)C[C@H]1C(=O)NCC(=O)N[C@H](C(=O)N[C@@H](CO)C(=O)N[C@@H]1CSc2ccccc2N(CC(=O)O)C1=O)C1Cc2ccccc2C1 (H-KRP[Hyp]G[Igl]S-X2) |  | > 10000 nM | 10 nM |  |
| 62 nM | 0.035 nM | NCCCC[C@H](NC(=O)[C@@H](N)CCCCN)C(=O)N[C@@H](CCCN=C(N)N)C(=O)N1CCC[C@H]1C(=O)N1CC(O)C[C@H]1C(=O)NCC(=O)N[C@H](C(=O)N[C@@H](CO)C(=O)N[C@@H]1CSc2ccccc2N(CC(=O)O)C1=O)C1Cc2ccccc2C1 (some centres undefined) (H-KKRP[X1]G[Igl]S-X2) |  | 3160 nM | 3.16 nM |  |
| 0.4 nM | 0.22 nM | NCCCC[C@H](N)C(=O)N[C@@H](CCCN=C(N)N)C(=O)N1CCC[C@H]1C(=O)N1CC(O)C[C@H]1C(=O)NCC(=O)N[C@@H](Cc1cccs1)C(=O)N[C@@H](CO)C(=O)N[C@@H]1CSc2ccccc2N(CC(=O)O)C1=O (some centres undefined) (H-KRP[X1]G[2Thi]S-X2) [listing 1 of 2 here] |  |  | 39.8 nM |  |
